Reference: ChEMBL document CHEMBL1122441, “Structure-activity relationships of synthetic antibiotic analogues of anisomycin” (1983)
Values after ≈ are worked out from the molar mass of the structure shown.

Columns and labels:
Entamoeba histolytica [1] = assay: Antiprotozoal activity measured as the conc for <[…]% inhibition of Entamoeba histolytica; format: functional, organism-based
Epidermophyton floccosum [2] = assay: Antifungal activity against Epidermophyton floccosum, activity expressed as minimum inhibitory concentration (ug/mL); format: functional
Actinomyces israelii = assay: Antibacterial activity against Actinomyces israelii, activity expressed as inhibitory zone (mm, diameter); format: functional
Method in brief: (§1)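 Agar diffusion: disks loaded with 0.05 mg drug (stock 1 mg/mL in Me2SO-EtOH 1:9) on brain-heart infusion agar seeded 1:100 with 48-h anaerobe culture grown in thioglycolate broth; incubated anaerobically at 37 °C for 24 h; zone diameter measured in mm.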

Cutibacterium acnes = assay: Antibacterial activity against Propionibacterium acnes, activity expressed as inhibitory zone (mm, diameter); format: functional; method in brief: as §1
Candida albicans [3] = assay: Antifungal activity against Candida albicans, activity expressed as […] inhibitory zone (mm, diameter); format: functional
Method in brief: (§2)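 Yeast grown in Sabouraud's dextrose broth, 24-h culture seeded 1:100 into agar; paper disks carrying 0.05 mg drug (from 1 mg/mL stock in Me2SO-EtOH 1:9); 37 °C, read after 48 h as zone diameter (mm).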

Bacteroides fragilis = assay: Antibacterial activity against Bacteroides fragilis, activity expressed as […] inhibitory zone (mm, diameter); format: functional
Method in brief: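 Agar diffusion vs B. fragilis grown in thioglycolate broth: 0.05 mg drug per paper disk (stock 1 mg/mL, Me2SO-EtOH 1:9), brain-heart infusion agar seeded with 48-h culture at 1:100, anaerobic 37 °C, 24 h; zone diameter in mm.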

Candida albicans [4] = assay: Antifungal activity against Candida albicans, activity expressed as minimum inhibitory concentration (ug/mL); format: functional
Method in brief: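 Tube dilution in Sabouraud's dextrose broth (ca. 3 mL/tube) at 37 °C; inoculum from 24-h yeast culture, 1:1000 in saline. Drug dissolved in Me2SO-EtOH (1:9), stock 3.2 mg/mL; twofold serial dilutions 32 to 0.06 µg/mL. Read after 48 h; MIC = lowest concentration with no visible growth.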

Trichomonas vaginalis [5] = assay: Antiprotozoal activity measured as the conc for 95-[…]% inhibition of Trichomonas vaginalis; format: functional, organism-based
Tritrichomonas suis [6] = assay: Antiprotozoal activity measured as the conc for <[…]% inhibition of Trichomonas foetus; format: functional, organism-based
Epidermophyton floccosum [7] = assay: Antifungal activity against Epidermophyton floccosum, activity expressed as inhibitory zone (mm, diameter); format: functional
Method in brief: (§3)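 Dermatophytes grown in Sabouraud's dextrose broth, 4-5 day cultures seeded 1:100 into agar; disks with 0.05 mg drug (1 mg/mL stock, Me2SO-EtOH 1:9); grown and tested at 28 °C, zone diameter (mm) read after 48 h.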

Clostridium novyi = assay: Antibacterial activity against Clostridium novyi, activity expressed as inhibitory zone (mm, diameter); format: functional; method in brief: as §1
Trichophyton benhamiae [8] = assay: Antifungal activity against Trichophyton mentagrophytes, activity expressed as inhibitory zone (mm, diameter); format: functional, Arthroderma benhamiae; method in brief: as §3
Saccharomyces cerevisiae [9] = assay: Antifungal activity against Saccharomyces cerevisiae, activity expressed as inhibitory zone (mm, diameter); format: functional; method in brief: as §2
Trichophyton benhamiae [10] = assay: Antifungal activity against Trichophyton mentagrophytes, activity expressed as minimum inhibitory concentration (ug/mL).; format: functional, Arthroderma benhamiae
Trichomonas vaginalis [11] = assay: Antiprotozoal activity measured as the conc for <[…]% inhibition of Trichomonas vaginalis; format: functional, organism-based
Tritrichomonas suis [12] = assay: Antiprotozoal activity measured as the conc for 95-[…]% inhibition of Trichomonas foetus; format: functional, organism-based
Streptococcus pyogenes = assay: Antibacterial activity against Streptococcus pyogenes C, activity expressed as inhibitory zone (mm, diameter); format: functional; method in brief: as §1
Saccharomyces cerevisiae [13] = assay: Antifungal activity against Saccharomyces cerevisiae, activity expressed as minimum inhibitory concentration (ug/mL).; format: functional
Entamoeba histolytica [14] = assay: Antiprotozoal activity measured as the conc for 100% inhibition of Entamoeba histolytica; format: functional, organism-based
Method in brief: (§4)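 E. histolytica (J 190) grown 48 h at 37 °C in modified Boeck Drbohlav medium, pooled; 0.6 × 10^6 organisms inoculated into 10 mL medium with drug at 32 to 0.06 µg/mL, incubated 48 h.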

Trichomonas vaginalis [15] = assay: Antiprotozoal activity measured as the conc for 100% inhibition of Trichomonas vaginalis; format: functional, organism-based
Method in brief: (§5)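 Protozoa grown 48 h (T. vaginalis in TYM 721, T. foetus in TYM 359, E. histolytica J 190 in modified Boeck Drbohlav medium, 37 °C) and pooled; 0.6 × 10^6 organisms into 10-mL tubes with drug 32 to 0.06 µg/mL, 48 h; inhibition scored microscopically against untreated controls as 100, >95, 95-25 or <25%.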

Tritrichomonas suis [16] = assay: Antiprotozoal activity measured as the conc for >95% inhibition of Trichomonas foetus; format: functional, organism-based; method in brief: as §5
Tritrichomonas suis [17] = assay: Antiprotozoal activity measured as the conc for 100% inhibition of Trichomonas foetus; format: functional, organism-based; method in brief: as §5
Entamoeba histolytica [18] = assay: Antiprotozoal activity measured as the conc for 95-[…]% inhibition of Entamoeba histolytica; format: functional, organism-based
Trichomonas vaginalis [19] = assay: Antiprotozoal activity measured as the conc for >95% inhibition of Trichomonas vaginalis; format: functional, organism-based; method in brief: as §5
Entamoeba histolytica [20] = assay: Antiprotozoal activity measured as the conc for >95% inhibition of Entamoeba histolytica; format: functional, organism-based; method in brief: as §4
Candida albicans [21] = assay: Antifungal activity against Candida albicans, activity expressed as minimum inhibitory concentration ([…]); format: functional
Saccharomyces cerevisiae [22] = assay: Antifungal activity against Saccharomyces cerevisiae, activity expressed as minimum inhibitory concentration ([…]).; format: functional
Trichophyton benhamiae [23] = assay: Antifungal activity against Trichophyton mentagrophytes, activity expressed as minimum inhibitory concentration ([…]).; format: functional, Arthroderma benhamiae
Epidermophyton floccosum [24] = assay: Antifungal activity against Epidermophyton floccosum, activity expressed as minimum inhibitory concentration ([…]); format: functional
Saccharomyces cerevisiae [25] = assay: Antifungal activity against Saccharomyces cerevisiae, activity expressed as inhibitory zone (mm, diameter); QA is questionable activity; format: functional, organism-based; method in brief: as §2
[26] = Epidermophyton floccosum, read-out: MIC
[27] = Candida albicans, read-out: MIC
[28] = Trichophyton benhamiae, read-out: MIC
[29] = Saccharomyces cerevisiae, read-out: MIC

Row | Structure (SMILES) | MIC (Epidermophyton floccosum [2]; [26]) [µg/mL] | Inhibitory zone (Actinomyces israelii) [mm] | Inhibitory zone (Cutibacterium acnes) [mm] | Inhibitory zone (Candida albicans [3]) [mm] | Inhibitory zone (Bacteroides fragilis) [mm] | MIC (Candida albicans [4]; [27]) [µg/mL] | Concentration (Trichomonas vaginalis [5]) [µg/mL] | Concentration (Tritrichomonas suis [6]) [µg/mL] | Inhibitory zone (Epidermophyton floccosum [7]) [mm] | Inhibitory zone (Clostridium novyi) [mm] | Inhibitory zone (Trichophyton benhamiae [8]) [mm] | Inhibitory zone (Saccharomyces cerevisiae [9]) [mm] | MIC (Trichophyton benhamiae [10]; [28]) [µg/mL] | Concentration (Trichomonas vaginalis [11]) [µg/mL] | Inhibitory zone (Streptococcus pyogenes) [mm] | MIC (Saccharomyces cerevisiae [13]; [29]) [µg/mL] | Concentration (Entamoeba histolytica [14]) [µg/mL] | Concentration (Trichomonas vaginalis [15]) [µg/mL] | Concentration (Trichomonas vaginalis [19]) [µg/mL] | Concentration (Entamoeba histolytica [20]) [µg/mL] | also measured
1 | COc1ccc(C(c2ccccc2)[C@H]2NC[C@H](O)[C@H]2OC(C)=O)cc1 (some centres not stated) | > 32 | 10 | 18 | 0 | 0 | > 32 | 32 | 16 | 10 | 20 | 0 | 0 | > 32 | 16 | 13 | > 32 | – | – | – | – | Concentration (Entamoeba histolytica [1]): 32 µg/mL; Concentration (Tritrichomonas suis [12]): 32 µg/mL
2 | COc1ccc(C[C@H]2NC[C@H](O)[C@H]2OC(C)=O)cc1 (racemic) [ANISOMYCIN] | 32 (≈ 121 µM) | 0 | 0 | 0 | 0 | 8 (≈ 30.2 µM) | – | – | 8 | 0 | 10 | 10 | 4 (≈ 15.1 µM) | – | 0 | 0.5 (≈ 1.88 µM) | – | – | – | – | –
3 | COc1ccc(C[C@H]2NC[C@H](O)[C@H]2OC(C)=O)cc1 (racemic) | – | – | – | – | – | – | 0.5 | 1 | – | – | – | – | – | 0.25 | – | – | 4 | 2 | 1 | 2 | Concentration (Entamoeba histolytica [1]): 0.25 µg/mL; Concentration (Tritrichomonas suis [16]): 2 µg/mL; Concentration (Tritrichomonas suis [17]): 8 µg/mL; Concentration (Entamoeba histolytica [18]): 0.5 µg/mL
4 | COc1ccc(C(C)[C@H]2NC[C@H](O)[C@H]2OC(C)=O)cc1 (some centres not stated) | – | 0 | 0 | 0 | 24 | – | – | 32 | 0 | 8 | 0 | 0 | – | 32 | 0 | – | – | – | – | – | MIC (Candida albicans [21]): > 32 µg/mL; Concentration (Entamoeba histolytica [1]): 32 µg/mL; MIC (Saccharomyces cerevisiae [22]): > 32 µg/mL; MIC (Trichophyton benhamiae [23]): > 32 µg/mL; MIC (Epidermophyton floccosum [24]): > 32 µg/mL
5 | Cc1ncc([N+](=O)[O-])n1CCO [METRONIDAZOLE] | > 32 | 0 | 0 | 0 | 20 | > 32 | 0.12 | 0.12 | 8 | 25 | 0 | – | > 32 | 0.06 | 0 | > 32 | 0.25 | 0.5 | 0.25 | 0.12 | Concentration (Tritrichomonas suis [17]): 0.5 µg/mL; Concentration (Tritrichomonas suis [12]): 0.25 µg/mL
6 | COc1ccc(C[C@H]2NC[C@H](O)[C@H]2OC(C)=O)cc1 [ANISOMYCIN] | – | – | – | – | 10 | – | – | – | – | – | – | 13 | – | – | – | – | – | – | – | – | MIC (Epidermophyton floccosum [2]): 16 µg/mL (≈ 60.3 µM); MIC (Candida albicans [4]): 4 µg/mL (≈ 15.1 µM); MIC (Trichophyton benhamiae [10]): 2 µg/mL (≈ 7.54 µM); MIC (Saccharomyces cerevisiae [13]): 0.25 µg/mL (≈ 0.942 µM)
7 | CC(=O)O[C@@H]1[C@@H](O)CN[C@@H]1Cc1ccccc1 | 32 (≈ 136 µM) | 0 | 0 | 0 | 0 | 32 (≈ 136 µM) | 2 | 2 | 8 | 0 | 10 | – | 16 (≈ 68 µM) | – | 0 | 2 (≈ 8.5 µM) | 16 | 8 | 4 | 2 | QA (Saccharomyces cerevisiae [25]): questionable activity; Concentration (Tritrichomonas suis [16]): 16 µg/mL; Concentration (Tritrichomonas suis [17]): 32 µg/mL; Concentration (Tritrichomonas suis [12]): 4 µg/mL
8 | COc1cccc(C[C@H]2NC[C@H](O)[C@H]2OC(C)=O)c1 | > 32 | 10 | 12 | 0 | 10 | > 32 | 8 | 8 | 8 | 15 | 10 | 0 | > 32 | 4 | 0 | 8 (≈ 30.2 µM) | 32 | 32 | 16 | 16 | Concentration (Entamoeba histolytica [1]): 8 µg/mL; Concentration (Tritrichomonas suis [16]): 16 µg/mL
9 | CC(=O)O[C@@H]1[C@@H](O)CN[C@@H]1Cc1ccc(C)cc1 | 16 (≈ 64.2 µM) | 0 | 0 | 0 | 0 | 8 (≈ 32.1 µM) | 2 | 0.5 | 8 | 0 | 10 | 0 | 4 (≈ 16 µM) | – | 0 | 1 (≈ 4.01 µM) | 4 | 8 | 4 | 2 | Concentration (Tritrichomonas suis [16]): 4 µg/mL; Concentration (Tritrichomonas suis [17]): 16 µg/mL; Concentration (Entamoeba histolytica [18]): 1 µg/mL; Concentration (Tritrichomonas suis [12]): 1 µg/mL
